For 48 compounds, activity change, negative = toxicity and AC50 results are on record in PubChem BioAssay AID602394 (Broad Institute, 2012).

Molecules are shown by their SMILES. Values joined by “and” are separate entries in the source; they are usually repeats but may differ in a detail not shown here. Identical values can stand only once. Active and inactive are the calls of the source.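 Rule for the calls: active = falling signal, meaning toxicity, with AC50 at or below twice the top valid dose for that sample; inconclusive = flat curve showing 30 to 70% toxicity, or poor fit; inactive = the rest.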

One may read the AC50 as the concentration at which the activity in the assay is half-maximal.

Tested on in one test: not listed separately
Nature of the test: mammalian cell viability loss – dry powder, set 2, plate reader, cytotoxicity control for antifungal single agent project, dose response (AID 602394). To be noted: NIH 3T3 fibroblast viability, Alamar Blue fluorescence, 48 h; at 2.6 µM (top of the series). In outline:
(§1)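 Test system – NIH 3T3 mouse fibroblast cells · Measured by – Alamar Blue fluorescence at 1:200 final, Ex 544 nm, Em 590 nm · Control set – geldanamycin at 10 µM as inhibition control · Schedule – 48 h treatment at 37 °C, 2–3 h Alamar Blue · Compound dosing – dose series topping at 26 µM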
Take `CC1/C=C/C=C\C=C\C=C\C=C\C=C\C=C\C(O[C@H]2OC(C)C(O)C(N)C2O)CC2OC(O)(CC(O)CC(O)C(O)CCC(O)CC(O)CC(=O)OC(C)C(C)C1O)CC(O)C2C(=O)O` (stereo partly drawn): the activity change, negative = toxicity is -14.9% (inactive).

Staying with this test, now noted: NIH 3T3 fibroblast viability, Alamar Blue fluorescence, 48 h; at 26 µM (top of the series).
With `O=C1NC(=S)N(c2ccccc2)C12CCCCC2`, the activity change, negative = toxicity is 52.9% (inactive).
Take `CC(C)N1C(=S)NC(=O)C12CCCCC2`: the activity change, negative = toxicity was 47.5% (inactive).
`O=C1NC(=S)NC12CCCCC2`: the activity change, negative = toxicity is 3.57% (inactive).
Consider `CCOC(=O)N1C(=O)C(C)(C)N(c2ccc(C)cc2)C1=S`, for which the activity change, negative = toxicity is 14.6% (inactive).
Consider `Cc1ccc(N2C(=S)N(C(=O)Oc3ccccc3)C(=O)C23CCCCC3)cc1`, for which the activity change, negative = toxicity was 0.942% (inactive).
Take `O=C1NC(=S)N(Cc2ccccc2)C12CCCCC2`: the activity change, negative = toxicity was 5.77% (inactive).
The same measure, in the same setting: with `CCOC(=O)N1C(=O)C2(CCCCC2)N(c2ccc(C#N)cc2)C1=S` the figure was 10.9% (inactive).
On the same count and under the same terms, with `CCCc1ccc(N2C(=S)N(C(=O)OCC)C(=O)C23CCCCC3)cc1` the figure was -15.8% (inactive); with `Cc1ccc(N2C(=O)C3(CCCCC3)NC2=S)cc1`, -13% (inactive).
Same read-out and setting: with `Cc1ccc(N2C(=S)NC(=O)C23CCOCC3)cc1` the figure was 29.4% (inactive); with `CCOC(=O)N1C(=S)NC(=O)C12CCCCC2`, 2.71% (inactive).
As to `Cc1ccc(N2C(=S)N(C)C(=O)C23CCCCC3)cc1`, the activity change, negative = toxicity is -4.95% (inactive) and -14.4% (inactive).
Consider `Cc1ccc(N2C(=S)NC(=O)C2(C)C)cc1`, for which the activity change, negative = toxicity was -5% (inactive).
Still for that read-out and setting: the result for `CCOC(=O)N1C(=O)C2(CCCCC2)N(C(C)C)C1=S` reads -8.87% (inactive); that for `Cc1ccc(N2C(=O)C(=O)NC2=S)cc1`, 3.56% (inactive); that for `CCOC(=O)N1C(=O)N(c2ccc(C)cc2)C2(CCCCC2)C1=O`, 7.79% (inactive).
For `CCOC(=O)N1C(=O)C2(CCCCC2)N(c2ccc(F)cc2)C1=S`, the activity change, negative = toxicity is -18.1% (inactive).
Still for that read-out and setting: the result for `CCOC(=O)N1C(=O)C2(CCCCC2)N(c2ccccc2)C1=S` reads 17.3% (inactive); that for `Cc1ccc(N2C(=O)NC(=O)C23CCCCC3)cc1`, -10.2% (inactive).
Consider `Cc1ccc(N2C(=S)NC(=O)C23CCC3)cc1`, for which the activity change, negative = toxicity was 25% (inactive).
Take `O=C1NC(=S)N(c2ccc(F)cc2)C12CCCCC2`: the activity change, negative = toxicity is 10.6% (inactive).
Same read-out and setting: the result for `Cc1ccc(N2C(=S)N(S(C)(=O)=O)C(=O)C23CCCCC3)cc1` reads -8.26% (inactive); that for `Cc1ccc(N2CC(=O)NC2=O)cc1`, 22.5% (inactive).
As for `CCOC(=O)N1C(=O)C2(CCCCC2)N(Cc2ccccc2)C1=S`, the activity change, negative = toxicity is -2.91% (inactive).
The same measure, in the same setting: with `CCOC(=O)N1C(=O)C2(CCCCC2)N(c2ccccc2C)C1=S` the figure was -14% (inactive); with `CCOC(=O)N1C(=O)C2(CCCC2)N(c2ccc(C)cc2)C1=S`, 8.13% (inactive); with `CCOC(=O)N1C(=O)C2(CCCCC2)NC1=S`, 4.41% (inactive).
In the case of `Cc1ccc(N2C(=S)NC(=O)C23CCCCC3)cc1`, the activity change, negative = toxicity is 12.5% (inactive).
On to `CCOC(=O)N1C(=O)C2(CCCCC2)N(c2ccc(OC)cc2)C1=S`, for which the activity change, negative = toxicity was 21.1% (inactive).
For the compound `CCOC(=O)N1C(=O)C2(CCC2)N(c2ccc(C)cc2)C1=S`, the activity change, negative = toxicity is -6.41% (inactive).
The same measure, in the same setting: the result for `Cc1ccc(N2C(=O)N(C)C(=O)C23CCCCC3)cc1` reads -27.1% (inactive).
With `CCCCN1C(=O)N(c2ccc(C)cc2)C2(CCCCC2)C1=O`, the activity change, negative = toxicity is -35.3% (inactive).
Turning to `CCOC(=O)N1C(=O)C2(CCOCC2)N(c2ccc(C)cc2)C1=S`, the activity change, negative = toxicity was 8.99% (inactive).

For another test, the system named is NIH 3T3 fibroblast viability, Alamar Blue fluorescence, 48 h. The description is as above.
Conditions: not given
The essentials: as §1
Consider `CCOC(=O)N1C(=O)C2(CCCCC2)N(c2ccc(CC)cc2)C1=S`, for which the AC50 is 19.5 µM.
For the compound `CCOC(=O)N1C(=O)C2(CCCCC2)N(c2ccc(C(C)C)cc2)C1=S`, the AC50 is 13.8 µM.
For the compound `Cc1ccc(N2C(=S)N(C(=O)OC(C)C)C(=O)C23CCCCC3)cc1`, the AC50 is > 52 µM (inactive).
For `CCCC(=O)N1C(=O)C2(CCCCC2)N(c2ccc(C)cc2)C1=S`, the AC50 was 18.8 µM.
`CCOC(=O)N1C(=S)N(c2ccc(C)cc2)C2(CCCCC2)C1=NCc1ccccc1`: the AC50 was > 52 µM (inactive).
Turning to `CCOC(=O)N1C(=O)C2(CCCCC2)N(c2ccc(C(C)(C)C)cc2)C1=S`, the AC50 was 16.5 µM.
With `CCCCN1C(=O)N(c2ccc(C)cc2)C2(CCCCC2)C1=S`, the AC50 is 20.9 µM.
With `CCOC(=O)N1C(=O)C2(CCCCC2)N(c2ccc(C(F)(F)F)cc2)C1=S`, the AC50 is 12.5 µM.
With `CCOC(=O)N1C(=O)C2(CCCCC2)N(c2ccc(Cl)cc2)C1=S`, the AC50 is 22.3 µM.
As for `CCOC(=O)N1C(=O)C2(CCCCC2)N(c2ccc(-c3ccccc3)cc2)C1=S`, the AC50 is 9.81 µM.
The same measure, in the same setting: the result for `CCCCN1C(=O)C2(CCCCC2)N(c2ccc(C)cc2)C1=S` reads 24.2 µM; that for `Cc1ccc(N2CC(=O)NC2=S)cc1`, 20.7 µM; that for `CCOC(=O)N1C(=O)C2(CCCCC2)N(c2cccc(C)c2)C1=S`, 24.2 µM.
On the same count and under the same terms, with `Cc1ccc(N2C(=S)N(C(=O)OCc3ccccc3)C(=O)C23CCCCC3)cc1` the figure was 6.98 µM.
